What was measured:
[1] = target: Botulinum neurotoxin type A (Clostridium botulinum) (UniProt P0DPI0); experiment: Inhibition of Clostridium botulinum BoNT/A light chain at 20 uM using P39 as substrate preincubated for 10 mins followed by substrate addition measured after 10 mins by HPLC method relative to control
In short: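 Purified BoNT/A light chain (20 nM) with 0.2 mg/mL BSA in 50 mM HEPES pH 7.4, preincubated with compound for 10 min at room temperature. Cleavage fragments were separated by reversed-phase HPLC (214/280 nm). Percent inhibition was taken from fragment peak areas with vs without compound. Mean of three experiments.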

[2] = Protein binding in mouse plasma at 400 mg/kg, po by ultra-centrifugation method; type: ADME, organism-based; settings: read-out: PPB
[3] = tested on: Mus musculus; experiment: Half life in mouse at 400 mg/kg, po by UPLC-MS/MS method; type: ADME, organism-based; settings: in vivo
In short: (§1)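 Single oral dose (400 mg/kg, 7 mice; 600 mg/kg, 6 mice), dissolved in DMSO and suspended in 0.5% hydroxyethylcellulose–0.1% Tween 80. Blood taken by cardiac puncture under chloroform, one mouse per time point, 15–120 min. Serum proteins precipitated with 2 volumes acetonitrile; analysed by UPLC-MS/MS against blank human serum calibration. Half-life read from the concentration–time curve.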

[4] = target: Botulinum neurotoxin type A (Clostridium botulinum) (UniProt P0DPI0); experiment: Inhibition of Clostridium botulinum BoNT/A holotoxin-mediated SNAP-25 cleavage in mouse HBG3 cell-derived motor neurons assessed as full length of SNAP-25 at 10 uM preincubated for 30 mins followed by intoxication measured after 4 hrs by Western blot method relative to control; design: scale not given: the % may be the effect or the level left
[5] = Drug uptake in mouse serum at 400 mg/kg, po measured at 45 mins by UPLC-MS/MS method; type: ADME, organism-based; settings: read-out: Drug uptake; in short: as §1
[6] = tested on: Mus musculus; experiment: Toxicity in mouse assessed as effect on survival at 400 to 600 mg/kg, po administered as single dose measured after 30 days; type: organism-based; settings: in vivo, 720 h
In short: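 Two groups of 5 healthy mice each received one oral dose, 400 or 600 mg/kg. Survival, appearance and behaviour were followed for 30 days. Non-toxic was defined as all 5 surviving with normal appearance and behaviour.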

[7] = Drug uptake in mouse serum at 400 mg/kg, po measured at 60 mins by UPLC-MS/MS method; type: ADME, organism-based; settings: read-out: Drug uptake; in short: as §1
[8] = tested on: Mus musculus; experiment: Drug metabolism in mouse assessed as monoacetylated metabolite formation at 400 to 600 mg/kg, po by UPLC-MS/MS method; type: ADME, organism-based; settings: in vivo
[9] = Distribution co-efficient, log D of the compound at pH 1 by reversed-phase thin-layer chromatographic method; type: physicochemical; settings: buffer
In short: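 Reversed-phase thin-layer chromatography at pH 1, mobile phase MeOH/HCl (70/30).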

[10] = target: T1, Botulinum neurotoxin type A (Clostridium botulinum, UniProt P0DPI0); experiment: (§2) Inhibition of Clostridium botulinum BoNT/A light chain using P39 as substrate preincubated for 10 mins followed by substrate addition measured after 10 mins by HPLC method
[11] = target: Botulinum neurotoxin type A (Clostridium botulinum) (UniProt P0DPI0); experiment: as §2
[12] = tested on: Liver; experiment: Half life in human liver microsomes; type: ADME, microsome
In short: (§3)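 Substrate-depletion assay: compound incubated with human or mouse liver microsomes for 1 h at 37°C. Half-life and intrinsic clearance derived from compound loss.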

[13] = Protein binding in mouse plasma at 600 mg/kg, po by ultra-centrifugation method; type: ADME, organism-based; settings: read-out: PPB
[14] = tested on: Mus musculus; experiment: Time at which drug concentration stays above 3 uM in mouse at 600 mg/kg, po by UPLC-MS/MS method; type: ADME, organism-based; settings: in vivo
In short: (§4)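 Single oral dose in DMSO suspended in 0.5% hydroxyethylcellulose–0.1% Tween 80, given to 7 (400 mg/kg) or 6 (600 mg/kg) mice. Serum came from cardiac puncture under chloroform, one mouse per time point, 15–120 min. Acetonitrile-precipitated serum was analysed by UPLC-MS/MS against calibration in blank human serum.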

[15] = Drug uptake in mouse serum at 400 mg/kg, po measured at 15 mins by UPLC-MS/MS method; type: ADME, organism-based; settings: read-out: Drug uptake; in short: as §1
[16] = target: Cytochrome P450 2C19 (Homo sapiens, UniProt P33261); experiment: Inhibition of CYP2C19 (unknown origin) using CEC as substrate; type: ADME
Sequence of Cytochrome P450 2C19 (P33261 whole entry): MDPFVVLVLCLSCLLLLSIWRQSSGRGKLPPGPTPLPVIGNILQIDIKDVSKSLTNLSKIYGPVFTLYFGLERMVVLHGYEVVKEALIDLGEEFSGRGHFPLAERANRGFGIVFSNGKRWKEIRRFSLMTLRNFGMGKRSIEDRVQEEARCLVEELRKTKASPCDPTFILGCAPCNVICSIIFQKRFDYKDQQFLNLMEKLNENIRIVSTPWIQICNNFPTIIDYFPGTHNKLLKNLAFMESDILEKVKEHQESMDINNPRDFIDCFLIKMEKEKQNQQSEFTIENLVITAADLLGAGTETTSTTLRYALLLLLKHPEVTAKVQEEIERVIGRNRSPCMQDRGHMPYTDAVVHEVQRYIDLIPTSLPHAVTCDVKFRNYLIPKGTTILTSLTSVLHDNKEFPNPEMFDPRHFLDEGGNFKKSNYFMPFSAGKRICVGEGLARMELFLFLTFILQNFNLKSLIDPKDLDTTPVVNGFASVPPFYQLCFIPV
In short: (§5)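 Active CYP450 enzyme incubated at 37°C for a set time with a fluorogenic probe substrate (BQ, DBF or BFC for CYP3A4; CEC for CYP2C19; AMMC for CYP2D6). IC50 derived from net fluorescent signal.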

[17] = Drug uptake in mouse serum at 600 mg/kg, po measured at 15 mins by UPLC-MS/MS method; type: ADME, organism-based; settings: read-out: Drug uptake; in short: as §1
[18] = tested on: Mus musculus; experiment: Drug metabolism in mouse assessed as (3alpha,5beta,7alpha,12alpha)-3-Amino-24-({4-[(7-chloroquinolin-4-yl)amino]butyl}amino)cholane-7,12-diol formation at 400 to 600 mg/kg, po by UPLC-MS/MS method; type: ADME, organism-based; settings: in vivo
[19] = tested on: Mus musculus; experiment: Tmax in mouse at 600 mg/kg, po by UPLC-MS/MS method; type: ADME, organism-based; settings: in vivo; in short: as §4
[20] = target: T1, Botulinum neurotoxin type A; experiment: (§6) Inhibition of Clostridium botulinum BoNT/A holotoxin-mediated SNAP-25 cleavage in mouse HBG3 cell-derived motor neurons preincubated for 30 mins followed by intoxication measured after 4 hrs by Western blot method
[21] = target: Botulinum neurotoxin type A (Clostridium botulinum) (UniProt P0DPI0); experiment: as §6
[22] = tested on: Liver; experiment: Intrinsic clearance in human liver microsomes after 1 hr; type: ADME, microsome; in short: as §3
[23] = tested on: Mus musculus; experiment: Toxicity in mouse assessed as effect on appearance at 160 mg/kg, po administered for 3 days measured 2 times a day for 30 days; type: organism-based; settings: in vivo, 720 h
In short: (§7)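 Groups of five healthy mice were dosed per os for three consecutive days, suspended in 0.5% hydroxyethylcellulose–0.1% Tween 80. Behaviour and appearance were monitored twice daily for 30 days, with survival assessed at 30 days. Non-toxic was defined as all 5 surviving with normal appearance and behaviour.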

[24] = target: Cytochrome P450 2D6 (Homo sapiens, UniProt P10635); experiment: Inhibition of CYP2D6 (unknown origin) using AMMC as substrate; type: ADME; in short: as §5
Sequence of Cytochrome P450 2D6 (P10635 whole entry): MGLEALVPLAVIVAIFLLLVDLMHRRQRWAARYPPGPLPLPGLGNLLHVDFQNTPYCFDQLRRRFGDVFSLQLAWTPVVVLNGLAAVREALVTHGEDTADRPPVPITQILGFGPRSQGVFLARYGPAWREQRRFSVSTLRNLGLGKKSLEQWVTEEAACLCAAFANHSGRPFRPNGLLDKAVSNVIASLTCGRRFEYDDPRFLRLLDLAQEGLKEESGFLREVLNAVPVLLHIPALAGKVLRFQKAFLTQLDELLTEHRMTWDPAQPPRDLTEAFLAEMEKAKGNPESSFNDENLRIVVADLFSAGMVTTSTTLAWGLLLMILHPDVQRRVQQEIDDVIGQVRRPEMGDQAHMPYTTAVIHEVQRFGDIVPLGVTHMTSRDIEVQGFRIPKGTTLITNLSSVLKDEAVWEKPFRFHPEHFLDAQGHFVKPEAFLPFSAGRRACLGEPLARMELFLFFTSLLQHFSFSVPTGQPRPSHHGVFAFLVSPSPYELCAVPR

[25] = Drug uptake in mouse serum at 600 mg/kg, po measured at 30 mins by UPLC-MS/MS method; type: ADME, organism-based; settings: read-out: Drug uptake; in short: as §1
[26] = Drug uptake in mouse serum at 400 mg/kg, po measured at 30 mins by UPLC-MS/MS method; type: ADME, organism-based; settings: read-out: Drug uptake; in short: as §1
[27] = Solubility of the compound at pH 7.4 by light scattering-based laser nephelometric method; type: physicochemical; settings: buffer
In short: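 Solubility measured by laser nephelometry (light scattering), pH 7.4, n=3.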

[28] = tested on: Mus musculus; experiment: Half life in mouse at 600 mg/kg, po by UPLC-MS/MS method; type: ADME, organism-based; settings: in vivo; in short: as §1
[29] = target: T1, Botulinum neurotoxin type A
[30] = tested on: Mus musculus; experiment: AUC (0 to 120 mins) in mouse at 600 mg/kg, po by UPLC-MS/MS method; type: ADME, organism-based; design: dose 600 mg/kg, time < 2 hr, route oral; settings: in vivo, 2 h
[31] = tested on: Mus musculus; experiment: Toxicity in mouse assessed as effect on behavior at 160 mg/kg, po administered for 3 days measured 2 times a day for 30 days; type: organism-based; settings: in vivo, 720 h; in short: as §7
[32] = tested on: Mus musculus; experiment: Drug metabolism in mouse assessed as M+16 metabolite formation at 400 to 600 mg/kg, po by UPLC-MS/MS method; type: ADME, organism-based; settings: in vivo
[33] = target: Botulinum neurotoxin type A (Clostridium botulinum) (UniProt P0DPI0); experiment: Inhibition of Clostridium botulinum BoNT/A holotoxin-mediated SNAP-25 cleavage in mouse HBG3 cell-derived motor neurons assessed as full length of SNAP-25 at 20 uM treated at 30 mins post intoxication by Western blot method relative to control; design: scale not given: the % may be the effect or the level left

## CC(=O)O[C@H]1C[C@H]2[C@@H]([C@H](OC(C)=O)C[C@@H]3C[C@H](N)CC[C@@]32C)[C@@H]2CC[C@H]([C@H](C)CCCNCCCCNc3ccnc4cc(Cl)ccc34)[C@@]12C
[1]
  inhibition: 66%
[2]
  fraction unbound: < 0.01
[3]
  t1/2: 43 min
[4]
  Activity: 72%
[5]
  concentration at 0.75 h: 3.3 µM
[6]
  Activity: Non-Toxic
[7]
  concentration at 1 h: 2.8 µM
[8]
  Drug metabolism: Metabolite_Notdetected
[9]
  chromatographic logD: 2.55
[10]
  IC50: 4.5 µM
[11]
  inhibition: Dose-dependent effect
[12]
  t1/2: > 60 min
[13]
  fraction unbound: < 0.01
[14]
  Time: > 45 min
[15]
  concentration at 0.25 h: 3.3 µM
[16]
  IC50: 5 µM
[17]
  concentration at 0.25 h: 11.9 µM
[18]
  Drug metabolism: Metabolite_Notdetected
[19]
  Tmax: 15 min
[20]
  IC50: 10 µM
[21]
  inhibition: Dose-dependent effect
[22]
  CLH: < 23 µL/min/mg
[23]
  Activity: Non-Toxic
[24]
  IC50: > 10 µM
[25]
  concentration at 0.5 h: 5.9 µM
[26]
  concentration at 0.5 h: 4 µM
[27]
  solubility kinetic: > 50 µg/mL
[28]
  t1/2: 23 min
[29]
  IC50: 8 µM
[30]
  AUC: 526 µM·min
[31]
  Activity: Non-Toxic
[32]
  Drug metabolism: Metabolite_Notdetected
[33]
  Activity: 64%

Source: ChEMBL document CHEMBL4024803, “New Steroidal 4-Aminoquinolines Antagonize Botulinum Neurotoxin Serotype A in Mouse Embryonic Stem Cell Derived Motor Neurons in Postintoxication Model” (J Med Chem, 2018)
